Results: ChEMBL document CHEMBL4689842, “EUbOPEN Chemogenomics Library wave 1” (2021)

Tested on: HEK-293T
Assay: Multiplex assay against HEK293T;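 on Population Tubulin-Different-Phenotype (%): share of the cells with healthy nuclei that show this phenotype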
Format: toxicity, cell-based
Conditions: human
Method in brief: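 With compound added, live cells were imaged on a CQ1 microscope at 37°C and 5% CO2; staining with Hoechst33342, BioTracker Green Microtubule Cytoskeleton Dye, MitoTracker Red and Annexin V Alexa Fluor 680 had been done at seeding. The CellPathfinder machine-learning gating scheme split cells into Hoechst high-intensity objects or normal cells, normal cells into healthy, pyknosed or fragmented nuclei, and pyknosed cells into mitotic or apoptotic. The tubulin, mitochondrial-mass and membrane-permeability phenotypes are per cents of healthy-nucleus cells.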

[1] = 12 h, 1 µM, compound concentration 1 uM, replicate 1
[2] = 12 h, 1 µM, compound concentration 1 uM, replicate 2
[3] = 12 h, 10 µM, compound concentration 10 uM, replicate 1
[4] = 12 h, 10 µM, compound concentration 10 uM, replicate 2
[5] = 24 h, 1 µM, compound concentration 1 uM, replicate 1
[6] = 24 h, 1 µM, compound concentration 1 uM, replicate 2
[7] = 24 h, 10 µM, compound concentration 10 uM, replicate 1
[8] = 24 h, 10 µM, compound concentration 10 uM, replicate 2
[9] = 48 h, 1 µM, compound concentration 1 uM, replicate 1
[10] = 48 h, 1 µM, compound concentration 1 uM, replicate 2
[11] = 48 h, 10 µM, compound concentration 10 uM, replicate 1
[12] = 48 h, 10 µM, compound concentration 10 uM, replicate 2

For `CC(=O)c1cc(-c2cc(C(=O)NC3CC3)ccc2C)c2ncccn12`, the “Population Apoptotic (%)” value [1] was 51%, the “Population Fragmented Nuclei (%)” value [1] was 11% and the “Population Healthy Nuclei (%)” value [1] was 27%. The “Population Hoechst High Intensity Objects (%)” value [1] was 12%, the “Population Membrane Permeable-Phenotype (%)” value [1] was 3% and the “Population Mitochondria Different-Phenotype (%)” value [1] was 59%. For the same compound, the “Population Mitotic Cells (%)” value [1] was 48%, the “Population Normal (%)” value [1] was 87% and the “Population Pyknosed Nuclei (%)” value [1] was 61%. The “Population Tubulin-Different-Phenotype (%)” value [1] was 36%, the “Total Cell Count” value [1] was 275 and the “Population Apoptotic (%)” value [2] was 16%. The “Population Fragmented Nuclei (%)” value [2] was 1%, the “Population Healthy Nuclei (%)” value [2] was 48% and the “Population Hoechst High Intensity Objects (%)” value [2] was 3%. The “Population Membrane Permeable-Phenotype (%)” value [2] was 5%, the “Population Mitochondria Different-Phenotype (%)” value [2] was 17% and the “Population Mitotic Cells (%)” value [2] was 83%. For the same compound, the “Population Normal (%)” value [2] was 96%, the “Population Pyknosed Nuclei (%)” value [2] was 49% and the “Population Tubulin-Different-Phenotype (%)” value [2] was 21%. For the same compound, the “Total Cell Count” value [2] was 271, the “Population Apoptotic (%)” value [3] was 50% and the “Population Fragmented Nuclei (%)” value [3] was 12%. The “Population Healthy Nuclei (%)” value [3] was 29%, the “Population Hoechst High Intensity Objects (%)” value [3] was 15% and the “Population Membrane Permeable-Phenotype (%)” value [3] was 4%. The “Population Mitochondria Different-Phenotype (%)” value [3] was 81%, the “Population Mitotic Cells (%)” value [3] was 49% and the “Population Normal (%)” value [3] was 84%. The “Population Pyknosed Nuclei (%)” value [3] was 58%, the “Population Tubulin-Different-Phenotype (%)” value [3] was 39% and the “Total Cell Count” value [3] was 265. The “Population Apoptotic (%)” value [4] was 22%, the “Population Fragmented Nuclei (%)” value [4] was 6% and the “Population Healthy Nuclei (%)” value [4] was 31%. The “Population Hoechst High Intensity Objects (%)” value [4] was 4%, the “Population Membrane Permeable-Phenotype (%)” value [4] was 5% and the “Population Mitochondria Different-Phenotype (%)” value [4] was 38%. The “Population Mitotic Cells (%)” value [4] was 77%, the “Population Normal (%)” value [4] was 95% and the “Population Pyknosed Nuclei (%)” value [4] was 62%. The “Population Tubulin-Different-Phenotype (%)” value [4] was 21%, the “Total Cell Count” value [4] was 199 and the “Population Apoptotic (%)” value [5] was 51%. For the same compound, the “Population Fragmented Nuclei (%)” value [5] was 15%, the “Population Healthy Nuclei (%)” value [5] was 31% and the “Population Hoechst High Intensity Objects (%)” value [5] was 13%. For the same compound, the “Population Membrane Permeable-Phenotype (%)” value [5] was 2%, the “Population Mitochondria Different-Phenotype (%)” value [5] was 42% and the “Population Mitotic Cells (%)” value [5] was 48%. The “Population Normal (%)” value [5] was 86%, the “Population Pyknosed Nuclei (%)” value [5] was 52% and the “Population Tubulin-Different-Phenotype (%)” value [5] was 26%. For the same compound, the “Total Cell Count” value [5] was 305, the “Population Apoptotic (%)” value [6] was 10% and the “Population Fragmented Nuclei (%)” value [6] was 5%. For the same compound, the “Population Healthy Nuclei (%)” value [6] was 65%, the “Population Hoechst High Intensity Objects (%)” value [6] was 2% and the “Population Membrane Permeable-Phenotype (%)” value [6] was 1%. For the same compound, the “Population Mitochondria Different-Phenotype (%)” value [6] was 16%, the “Population Mitotic Cells (%)” value [6] was 89% and the “Population Normal (%)” value [6] was 97%. For the same compound, the “Population Pyknosed Nuclei (%)” value [6] was 29%, the “Population Tubulin-Different-Phenotype (%)” value [6] was 25% and the “Total Cell Count” value [6] was 349. The “Population Apoptotic (%)” value [7] was 46%, the “Population Fragmented Nuclei (%)” value [7] was 18% and the “Population Healthy Nuclei (%)” value [7] was 31%. The “Population Hoechst High Intensity Objects (%)” value [7] was 17%, the “Population Membrane Permeable-Phenotype (%)” value [7] was 0% and the “Population Mitochondria Different-Phenotype (%)” value [7] was 76%. The “Population Mitotic Cells (%)” value [7] was 53%, the “Population Normal (%)” value [7] was 82% and the “Population Pyknosed Nuclei (%)” value [7] was 49%. The “Population Tubulin-Different-Phenotype (%)” value [7] was 38%, the “Total Cell Count” value [7] was 280 and the “Population Apoptotic (%)” value [8] was 28%. The “Population Fragmented Nuclei (%)” value [8] was 7%, the “Population Healthy Nuclei (%)” value [8] was 51% and the “Population Hoechst High Intensity Objects (%)” value [8] was 3%. For the same compound, the “Population Membrane Permeable-Phenotype (%)” value [8] was 4%, the “Population Mitochondria Different-Phenotype (%)” value [8] was 33% and the “Population Mitotic Cells (%)” value [8] was 71%. For the same compound, the “Population Normal (%)” value [8] was 96%, the “Population Pyknosed Nuclei (%)” value [8] was 41% and the “Population Tubulin-Different-Phenotype (%)” value [8] was 30%. The “Total Cell Count” value [8] was 233, the “Population Apoptotic (%)” value [9] was 44% and the “Population Fragmented Nuclei (%)” value [9] was 15%. For the same compound, the “Population Healthy Nuclei (%)” value [9] was 43%, the “Population Hoechst High Intensity Objects (%)” value [9] was 14% and the “Population Membrane Permeable-Phenotype (%)” value [9] was 10%. The “Population Mitochondria Different-Phenotype (%)” value [9] was 22%, the “Population Mitotic Cells (%)” value [9] was 55% and the “Population Normal (%)” value [9] was 85%. The “Population Pyknosed Nuclei (%)” value [9] was 41%, the “Population Tubulin-Different-Phenotype (%)” value [9] was 28% and the “Total Cell Count” value [9] was 343. For the same compound, the “Population Apoptotic (%)” value [10] was 8%, the “Population Fragmented Nuclei (%)” value [10] was 6% and the “Population Healthy Nuclei (%)” value [10] was 78%. The “Population Hoechst High Intensity Objects (%)” value [10] was 4%, the “Population Membrane Permeable-Phenotype (%)” value [10] was 4% and the “Population Mitochondria Different-Phenotype (%)” value [10] was 6%. The “Population Mitotic Cells (%)” value [10] was 91%, the “Population Normal (%)” value [10] was 95% and the “Population Pyknosed Nuclei (%)” value [10] was 14%. For the same compound, the “Population Tubulin-Different-Phenotype (%)” value [10] was 21%, the “Total Cell Count” value [10] was 595 and the “Population Apoptotic (%)” value [11] was 57%. The “Population Fragmented Nuclei (%)” value [11] was 24%, the “Population Healthy Nuclei (%)” value [11] was 24% and the “Population Hoechst High Intensity Objects (%)” value [11] was 17%. For the same compound, the “Population Membrane Permeable-Phenotype (%)” value [11] was 1%, the “Population Mitochondria Different-Phenotype (%)” value [11] was 63% and the “Population Mitotic Cells (%)” value [11] was 42%. For the same compound, the “Population Normal (%)” value [11] was 82%, the “Population Pyknosed Nuclei (%)” value [11] was 51% and the “Population Tubulin-Different-Phenotype (%)” value [11] was 36%. The “Total Cell Count” value [11] was 280, the “Population Apoptotic (%)” value [12] was 17% and the “Population Fragmented Nuclei (%)” value [12] was 6%. The “Population Healthy Nuclei (%)” value [12] was 58%, the “Population Hoechst High Intensity Objects (%)” value [12] was 3% and the “Population Membrane Permeable-Phenotype (%)” value [12] was 5%. The “Population Mitochondria Different-Phenotype (%)” value [12] was 29%, the “Population Mitotic Cells (%)” value [12] was 82% and the “Population Normal (%)” value [12] was 96%. The “Population Pyknosed Nuclei (%)” value [12] was 35% and the “Total Cell Count” value [12] was 284.
